Where “and” joins values, the source holds several entries; their conditions need not be identical. Equal entries are not always repeated.
Tested on: U2OS
Assay: Multiplex assay against U2OS
Type: toxicity, cell-based
Conditions: human
In short: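 Tubulin, mitochondrial-mass and membrane-permeability phenotypes are per cents of healthy-nucleus cells. Cells were gated by CellPathfinder machine learning into Hoechst high-intensity objects or normal cells, normal cells into healthy, pyknosed or fragmented nuclei, and pyknosed cells into mitotic or apoptotic. Before that, live cells stained at seeding with Hoechst33342, BioTracker Green Microtubule Cytoskeleton Dye, MitoTracker Red and Annexin V Alexa Fluor 680 were imaged on a CQ1 microscope at 37°C and 5% CO2 after compound addition.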

[1] = 12 h, 1 µM, compound concentration 1 uM, replicate 1
[2] = 12 h, 1 µM, compound concentration 1 uM, replicate 2
[3] = 12 h, 10 µM, compound concentration 10 uM, replicate 1
[4] = 12 h, 10 µM, compound concentration 10 uM, replicate 2
[5] = 24 h, 1 µM, compound concentration 1 uM, replicate 1
[6] = 24 h, 1 µM, compound concentration 1 uM, replicate 2
[7] = 24 h, 10 µM, compound concentration 10 uM, replicate 1
[8] = 24 h, 10 µM, compound concentration 10 uM, replicate 2
[9] = 48 h, 1 µM, compound concentration 1 uM, replicate 1
[10] = 48 h, 1 µM, compound concentration 1 uM, replicate 2
[11] = 48 h, 10 µM, compound concentration 10 uM, replicate 1
[12] = 48 h, 10 µM, compound concentration 10 uM, replicate 2

## Cc1nc(-c2cn3c(n2)-c2ccc(-c4cnn(C(C)(C)C(N)=O)c4)cc2OCC3)n(C(C)C)n1 [TASELISIB]
[1]
  Population Apoptotic (%): 54%
  Population Fragmented Nuclei (%): 3%
  Population Healthy Nuclei (%): 84%
  Population Hoechst High Intensity Objects (%): 2%
  Population Membrane Permeable-Phenotype (%): 16%
  Population Mitochondria Different-Phenotype (%): 10%
  Population Mitotic Cells (%): 45%
  Population Normal (%): 97%
  Population Pyknosed Nuclei (%): 11%
  Population Tubulin-Different-Phenotype (%): 9%
  Total Cell Count: 181
[2]
  Population Apoptotic (%): 16%
  Population Fragmented Nuclei (%): 12%
  Population Healthy Nuclei (%): 77%
  Population Hoechst High Intensity Objects (%): 12%
  Population Membrane Permeable-Phenotype (%): 27%
  Population Mitochondria Different-Phenotype (%): 20%
  Population Mitotic Cells (%): 83%
  Population Normal (%): 87%
  Population Pyknosed Nuclei (%): 9%
  Population Tubulin-Different-Phenotype (%): 25%
  Total Cell Count: 89
[3]
  Population Apoptotic (%): 44%
  Population Fragmented Nuclei (%): 5%
  Population Healthy Nuclei (%): 89%
  Population Hoechst High Intensity Objects (%): 2%
  Population Membrane Permeable-Phenotype (%): 12%
  Population Mitochondria Different-Phenotype (%): 19%
  Population Mitotic Cells (%): 55%
  Population Normal (%): 97%
  Population Pyknosed Nuclei (%): 5%
  Population Tubulin-Different-Phenotype (%): 24%
  Total Cell Count: 166
[4]
  Population Apoptotic (%): 55%
  Population Fragmented Nuclei (%): 9%
  Population Healthy Nuclei (%): 78%
  Population Hoechst High Intensity Objects (%): 16%
  Population Membrane Permeable-Phenotype (%): 18%
  Population Mitochondria Different-Phenotype (%): 12%
  Population Mitotic Cells (%): 44%
  Population Normal (%): 83%
  Population Pyknosed Nuclei (%): 12%
  Population Tubulin-Different-Phenotype (%): 12%
  Total Cell Count: 65
[5]
  Population Apoptotic (%): 40%
  Population Fragmented Nuclei (%): 6%
  Population Healthy Nuclei (%): 80%
  Population Hoechst High Intensity Objects (%): 4%
  Population Membrane Permeable-Phenotype (%): 15%
  Population Mitotic Cells (%): 59%
  Population Normal (%): 95%
  Population Pyknosed Nuclei (%): 13%
  Population Tubulin-Different-Phenotype (%): 12%
  Total Cell Count: 240
[6]
  Population Apoptotic (%): 27%
  Population Fragmented Nuclei (%): 20%
  Population Healthy Nuclei (%): 64%
  Population Hoechst High Intensity Objects (%): 6%
  Population Membrane Permeable-Phenotype (%): 21%
  Population Mitochondria Different-Phenotype (%): 6%
  Population Mitotic Cells (%): 72%
  Population Normal (%): 93%
  Population Pyknosed Nuclei (%): 15%
  Population Tubulin-Different-Phenotype (%): 29%
  Total Cell Count: 91
[7]
  Population Apoptotic (%): 27%
  Population Healthy Nuclei (%): 91%
  Population Hoechst High Intensity Objects (%): 1%
  Population Mitochondria Different-Phenotype (%): 11%
  Population Mitotic Cells (%): 72%
  Population Normal (%): 98%
  Population Pyknosed Nuclei (%): 4%
  Population Tubulin-Different-Phenotype (%): 26%
  Total Cell Count: 168
[8]
  Population Apoptotic (%): 60%
  Population Fragmented Nuclei (%): 4%
  Population Healthy Nuclei (%): 83%
  Population Hoechst High Intensity Objects (%): 4%
  Population Membrane Permeable-Phenotype (%): 13%
  Population Mitochondria Different-Phenotype (%): 15%
  Population Mitotic Cells (%): 40%
  Population Normal (%): 95%
  Population Pyknosed Nuclei (%): 11%
  Population Tubulin-Different-Phenotype (%): 20%
  Total Cell Count: 67

## Cc1sc2c(c1C)C(c1ccc(Cl)cc1)=N[C@@H](CC(=O)OC(C)(C)C)c1nnc(C)n1-2
[3]
  Population Apoptotic (%): 41% and 34%
  Population Fragmented Nuclei (%): 12%
  Population Healthy Nuclei (%): 67% and 58%
  Population Hoechst High Intensity Objects (%): 5% and 6%
  Population Membrane Permeable-Phenotype (%): 21% and 12%
  Population Mitochondria Different-Phenotype (%): 17% and 22%
  Population Mitotic Cells (%): 58% and 65%
  Population Normal (%): 94% and 93%
  Population Pyknosed Nuclei (%): 19% and 20%
  Population Tubulin-Different-Phenotype (%): 17% and 24%
  Total Cell Count: 1986
[4]
  Population Apoptotic (%): 28% and 14%
  Population Fragmented Nuclei (%): 29% and 21%
  Population Healthy Nuclei (%): 55% and 62%
  Population Hoechst High Intensity Objects (%): 13% and 12%
  Population Membrane Permeable-Phenotype (%): 14%
  Population Mitochondria Different-Phenotype (%): 28% and 33%
  Population Mitotic Cells (%): 71% and 85%
  Population Normal (%): 86% and 87%
  Population Pyknosed Nuclei (%): 15% and 16%
  Population Tubulin-Different-Phenotype (%): 36% and 27%
[7]
  Population Apoptotic (%): 88%
  Population Fragmented Nuclei (%): 16% and 20%
  Population Healthy Nuclei (%): 58%
  Population Hoechst High Intensity Objects (%): 5% and 6%
  Population Membrane Permeable-Phenotype (%): 27% and 23%
  Population Mitochondria Different-Phenotype (%): 19% and 29%
  Population Mitotic Cells (%): 12%
  Population Normal (%): 94% and 93%
  Population Pyknosed Nuclei (%): 24% and 20%
  Population Tubulin-Different-Phenotype (%): 30% and 40%
[8]
  Population Apoptotic (%): 76% and 64%
  Population Fragmented Nuclei (%): 30% and 25%
  Population Healthy Nuclei (%): 53% and 52%
  Population Hoechst High Intensity Objects (%): 11% and 12%
  Population Membrane Permeable-Phenotype (%): 20% and 18%
  Population Mitochondria Different-Phenotype (%): 30% and 23%
  Population Mitotic Cells (%): 23% and 35%
  Population Normal (%): 88%
  Population Pyknosed Nuclei (%): 15% and 22%
  Population Tubulin-Different-Phenotype (%): 52% and 34%

## CN1CCC[C@@H]1CCO[C@](C)(c1ccccc1)c1ccc(Cl)cc1.O=C(O)/C=C/C(=O)O [CLEMASTINE FUMARATE]
[1]
  Population Apoptotic (%): 50%
  Population Fragmented Nuclei (%): 12%
  Population Healthy Nuclei (%): 72%
  Population Hoechst High Intensity Objects (%): 11%
  Population Membrane Permeable-Phenotype (%): 5%
  Population Mitochondria Different-Phenotype (%): 18%
  Population Mitotic Cells (%): 50%
  Population Normal (%): 88%
  Population Pyknosed Nuclei (%): 14%
  Population Tubulin-Different-Phenotype (%): 12%
  Total Cell Count: 108
[2]
  Population Fragmented Nuclei (%): 15%
  Population Healthy Nuclei (%): 76%
  Population Hoechst High Intensity Objects (%): 1%
  Population Membrane Permeable-Phenotype (%): 3%
  Population Mitochondria Different-Phenotype (%): 6%
  Population Normal (%): 98%
  Population Pyknosed Nuclei (%): 7%
  Population Tubulin-Different-Phenotype (%): 3%
  Total Cell Count: 78
[3]
  Population Apoptotic (%): 50%
  Population Fragmented Nuclei (%): 24%
  Population Hoechst High Intensity Objects (%): 18%
  Population Membrane Permeable-Phenotype (%): 13%
  Population Mitochondria Different-Phenotype (%): 97%
  Population Mitotic Cells (%): 50%
  Population Normal (%): 81%
  Population Pyknosed Nuclei (%): 34%
  Population Tubulin-Different-Phenotype (%): 83%
  Total Cell Count: 127
[4]
  Population Apoptotic (%): 85%
  Population Fragmented Nuclei (%): 19%
  Population Healthy Nuclei (%): 41%
  Population Hoechst High Intensity Objects (%): 21%
  Population Membrane Permeable-Phenotype (%): 6%
  Population Mitochondria Different-Phenotype (%): 86%
  Population Mitotic Cells (%): 14%
  Population Normal (%): 78%
  Population Pyknosed Nuclei (%): 38%
  Population Tubulin-Different-Phenotype (%): 40%
  Total Cell Count: 46
[5]
  Population Apoptotic (%): 55%
  Population Fragmented Nuclei (%): 7%
  Population Healthy Nuclei (%): 85%
  Population Hoechst High Intensity Objects (%): 6%
  Population Membrane Permeable-Phenotype (%): 5%
  Population Mitochondria Different-Phenotype (%): 9%
  Population Mitotic Cells (%): 44%
  Population Normal (%): 93%
  Population Pyknosed Nuclei (%): 7%
  Population Tubulin-Different-Phenotype (%): 13%
  Total Cell Count: 135
[6]
  Population Apoptotic (%): 18%
  Population Fragmented Nuclei (%): 14%
  Population Healthy Nuclei (%): 70%
  Population Hoechst High Intensity Objects (%): 0%
  Population Mitochondria Different-Phenotype (%): 13%
  Population Mitotic Cells (%): 81%
  Population Normal (%): 99%
  Population Pyknosed Nuclei (%): 15%
  Population Tubulin-Different-Phenotype (%): 6%
  Total Cell Count: 107
[7]
  Population Apoptotic (%): 64%
  Population Fragmented Nuclei (%): 33%
  Population Healthy Nuclei (%): 35%
  Population Hoechst High Intensity Objects (%): 10%
  Population Membrane Permeable-Phenotype (%): 21%
  Population Mitochondria Different-Phenotype (%): 100%
  Population Mitotic Cells (%): 35%
  Population Normal (%): 90%
  Population Pyknosed Nuclei (%): 31%
  Population Tubulin-Different-Phenotype (%): 68%
  Total Cell Count: 120
[8]
  Population Apoptotic (%): 76%
  Population Fragmented Nuclei (%): 21%
  Population Healthy Nuclei (%): 36%
  Population Hoechst High Intensity Objects (%): 12%
  Population Membrane Permeable-Phenotype (%): 26%
  Population Mitochondria Different-Phenotype (%): 86%
  Population Mitotic Cells (%): 23%
  Population Normal (%): 87%
  Population Pyknosed Nuclei (%): 41%
  Population Tubulin-Different-Phenotype (%): 26%
  Total Cell Count: 47
[9]
  Population Apoptotic (%): 38%
  Population Hoechst High Intensity Objects (%): 3%
  Population Membrane Permeable-Phenotype (%): 4%
  Population Mitochondria Different-Phenotype (%): 11%
  Population Mitotic Cells (%): 61%
  Population Normal (%): 96%
  Population Pyknosed Nuclei (%): 10%
  Population Tubulin-Different-Phenotype (%): 6%
  Total Cell Count: 184
[10]
  Population Apoptotic (%): 31%
  Population Fragmented Nuclei (%): 5%
  Population Healthy Nuclei (%): 84%
  Population Hoechst High Intensity Objects (%): 1%
  Population Membrane Permeable-Phenotype (%): 5%
  Population Mitochondria Different-Phenotype (%): 13%
  Population Mitotic Cells (%): 68%
  Population Normal (%): 98%
  Population Pyknosed Nuclei (%): 9%
  Population Tubulin-Different-Phenotype (%): 15%
  Total Cell Count: 164
[11]
  Population Apoptotic (%): 83%
  Population Fragmented Nuclei (%): 33%
  Population Healthy Nuclei (%): 25%
  Population Hoechst High Intensity Objects (%): 11%
  Population Membrane Permeable-Phenotype (%): 3%
  Population Mitochondria Different-Phenotype (%): 80%
  Population Mitotic Cells (%): 16%
  Population Normal (%): 88%
  Population Pyknosed Nuclei (%): 41%
  Population Tubulin-Different-Phenotype (%): 50%
  Total Cell Count: 117
[12]
  Population Apoptotic (%): 54%
  Population Fragmented Nuclei (%): 25%
  Population Healthy Nuclei (%): 46%
  Population Hoechst High Intensity Objects (%): 15%
  Population Membrane Permeable-Phenotype (%): 44%
  Population Mitochondria Different-Phenotype (%): 72%
  Population Mitotic Cells (%): 45%
  Population Normal (%): 84%
  Population Pyknosed Nuclei (%): 28%
  Population Tubulin-Different-Phenotype (%): 55%
  Total Cell Count: 46
